Assay results from PMC3861893 (Journal of medicinal chemistry, 2012).

Legend:
[1] = tested on: antigen-specific CD8+ T cells; experiment: In vivo cellular immune response assay; parameters: species or system C57BL/6 (B6) mice; conditions: for response rate of tetramer positive CD8+ T cells (day 7 = 100%): average, n = 3
Method in brief: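 Mice aged 6-8 weeks immunized i.v. with 200 μL of 100 μg Trp1455/9M peptide, 50 μg anti-CD40 mAb (FGK-45.5) and 50 μg TLR2 agonist (test compound, Pam2CSK4 or Pam3CSK4). Submandibular blood taken on days 7, 21 and 34, red cells lysed with ammonium chloride. Stained 40 min on ice with anti-CD8a, PE Trp1455/9M/H-2Db tetramer and anti-MHC II. Tetramer+ CD8+ cells gated by flow cytometry; n=3.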

TLR2 = TLR2 (Homo sapiens, UniProt O60603); experiment: In cyto europium TRF competition binding assay; conditions: Ki (summary statement), cell line not specified, summary in discussion
TLR2, sequence (O60603 21-784): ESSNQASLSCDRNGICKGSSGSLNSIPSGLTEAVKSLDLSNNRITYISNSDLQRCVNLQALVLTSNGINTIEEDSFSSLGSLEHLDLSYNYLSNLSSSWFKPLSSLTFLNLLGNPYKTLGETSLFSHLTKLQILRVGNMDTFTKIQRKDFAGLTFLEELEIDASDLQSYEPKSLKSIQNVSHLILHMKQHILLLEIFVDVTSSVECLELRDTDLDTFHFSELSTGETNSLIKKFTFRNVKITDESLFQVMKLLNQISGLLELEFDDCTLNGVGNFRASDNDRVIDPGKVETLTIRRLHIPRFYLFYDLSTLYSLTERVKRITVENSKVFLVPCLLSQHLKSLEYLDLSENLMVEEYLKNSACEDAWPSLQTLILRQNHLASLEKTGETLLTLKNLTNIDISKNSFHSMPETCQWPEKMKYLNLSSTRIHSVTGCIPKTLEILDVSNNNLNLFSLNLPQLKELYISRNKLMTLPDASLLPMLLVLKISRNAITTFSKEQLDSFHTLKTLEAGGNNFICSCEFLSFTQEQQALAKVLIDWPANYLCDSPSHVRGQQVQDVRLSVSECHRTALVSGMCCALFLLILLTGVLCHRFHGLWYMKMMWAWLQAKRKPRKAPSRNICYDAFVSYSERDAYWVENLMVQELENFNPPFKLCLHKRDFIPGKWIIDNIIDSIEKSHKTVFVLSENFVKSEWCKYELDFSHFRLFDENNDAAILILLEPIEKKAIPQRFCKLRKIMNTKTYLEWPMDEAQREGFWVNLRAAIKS

Ki (TLR2) [µM] | SMILES | response rate of tetramer positive CD8+ T cells (day 7 = 100%) ([1]; day 21 post-immunization) [%] | response rate of tetramer positive CD8+ T cells (day 7 = 100%) ([1]; day 34 post-immunization) [%] | signs or symptoms of stress or toxicity in mice ([1]; over the course of the experiment (34 days), 50 μg i.v.)
– | CCCCCCCCCCCCCCCC(=O)OC[C@H](CSC[C@H](NC(=O)COCC(=O)NCCCOCCOCCOCCCNC(C)=O)C(=O)NCC(=O)N[C@H](CO)C(=O)NCCCOCCOCCOCCCNC(=O)COCC(N)=O)OC(=O)CCCCCCCCCCCCCCC [Compound 10] | 25.7 | 12.7 | No signs or symptoms of stress or toxicity were observed
< 0.1 | CCCCCCCCCCCCCCCC(=O)OC[C@H](CSC[C@H](NC(=O)COCC(=O)NCCCOCCOCCOCCCNC(=O)CCSC1CC(=O)N(CCNC(=O)CCCCCN2C(=CC=C3CCCC(C=CC4=[N+](CCCCS(=O)(=O)O)c5ccc(S(=O)(=O)[O-])cc5C4(C)C)=C3Oc3ccc(S(=O)(=O)O)cc3)C(C)(C)c3cc(S(=O)(=O)O)ccc32)C1=O)C(=O)NCC(=O)N[C@H](CO)C(=O)NCCCOCCOCCOCCCNC(=O)COCC(N)=O)OC(=O)CCCCCCCCCCCCCCC (stereo partly shown) [Compound 13, IRDye800CW-Mpr-PEGO-Dhc(Pam2)-Gly-DSer-PEGO-NH2] | – | – | –
